Reference: ChEMBL document CHEMBL5244270, “Selective Inhibitors of G2019S-LRRK2 Kinase Activity” (J Med Chem, 2020)

What was measured:
[1] = target: T1, Leucine-rich repeat serine/threonine-protein kinase 2 (Homo sapiens, UniProt Q5S007); test: Inhibition of N-terminal GST-fused human wild type LRRK2 using fluorescein-labeled LRRKtide as substrate preincubated for 15 mins followed by substrate addition and measured after 1 hr by TR-FRET assay
In short: (§1)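 Purified truncated LRRK2, WT or G2019S, at 2 nM nominal was preincubated with inhibitor for 15 min. LRRKtide (0.4 μM) and ATP (25 μM) were then added for 1 h. The reaction was stopped with 10 mM EDTA plus 2 nM Tb-anti-pLRRKtide antibody, and TR-FRET was read. IC50 is the geometric mean of at least two independent experiments.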

[2] = target: T1, Leucine-rich repeat serine/threonine-protein kinase 2; test: Inhibition of human wild type LRRK2 expressed in HEK293 cells assessed as reduction in pS1292 phosphorylation incubated for 2 hrs by MSD analysis; assay type: cell-based
In short: (§2)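 HEK293 cells stably expressing WT or G2019S LRRK2 (30−50K/well, DMEM with 1% serum) were treated for 2 h at 37 °C and lysed with phosphatase inhibitors. LRRK2 was captured on anti-LRRK2-coated MSD plates overnight at 4 °C. Detection used rabbit anti-pS1292 (1:400) and Sulfo-Tag anti-rabbit, with an electrochemiluminescence read-out. IC50 is the geometric mean of at least two independent experiments.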

[3] = species: Homo sapiens; test: Selectivity ratio of IC50 for inhibition of human wild type LRRK2 expressed in HEK293 cells to IC50 for inhibition of human LRRK2 G2019S mutant expressed in HEK293; assay type: cell-based
In short: (§3)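 HEK293 cells stably expressing WT or G2019S LRRK2 (100 000/well, EMEM with 1% FBS) were dosed about 24 h after plating, for 2 h. They were lysed in 1% SDS Tris buffer with protease and phosphatase inhibitors, and lysates were heated at 65 °C for 10 min. pThr73-Rab10, total Rab10, pS935 and total LRRK2 were quantified by immunoblot. IC50 is the geometric mean of at least two independent experiments.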

[4] = target: T2, Leucine-rich repeat serine/threonine-protein kinase 2 (Homo sapiens, UniProt Q5S007, G2019S); test: Inhibition of human LRRK2 G2019S mutant expressed in HEK293 cells assessed as reduction in pS1292 phosphorylation incubated for 2 hrs by MSD analysis; assay type: cell-based; in short: as §2
[5] = target: T2, Leucine-rich repeat serine/threonine-protein kinase 2; test: Inhibition of human LRRK2 G2019S mutant expressed in HEK293 cells assessed as reduction in pSer935 phosphorylation incubated for 2 hrs by immunoblotting analysis; assay type: cell-based; in short: as §3
[6] = target: T1, Leucine-rich repeat serine/threonine-protein kinase 2; test: Inhibition of human wild type LRRK2 expressed in HEK293 cells assessed as reduction in pSer935 phosphorylation incubated for 2 hrs by HTRF analysis; assay type: cell-based
In short: (§4)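 Stably transfected HEK293 cells expressing human WT or G2019S LRRK2 were seeded at 5K/well in DMEM with 1% serum on poly-D-lysine plates. Inhibitor in DMSO was added for 2 h at 37 °C. pS935 was detected by an HTRF kit. IC50 is the geometric mean of at least two independent experiments.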

[7] = species: Homo sapiens; test: Selectivity ratio of IC50 for inhibition of human wild type LRRK2 expressed in HEK293 cells assessed as reduction in pSer935 phosphorylation to IC50 for inhibition of human LRRK2 G2019S mutant expressed in HEK293 cells assessed as reduction in pSer935 phosphorylation; assay type: cell-based; in short: as §4
[8] = species: Homo sapiens; test: Selectivity ratio of IC50 for inhibition human wild type LRRK2 expressed in human HEK293 assessed as Rab10 substrate phosphorylation at Threonine 73 residue to IC50 for inhibition of human LRRK2 G2019S mutant expressed in human HEK293 assessed as Rab10 substrate phosphorylation at Threonine 73 residue; in short: as §3
[9] = target: T1, Leucine-rich repeat serine/threonine-protein kinase 2; test: Inhibition of human wild type LRRK2 expressed in HEK293 cells assessed as reduction in pSer935 phosphorylation incubated for 2 hrs by immunoblotting analysis; assay type: cell-based; in short: as §3
[10] = target: T1, Leucine-rich repeat serine/threonine-protein kinase 2; test: Inhibition human wild type LRRK2 expressed in human HEK293 assessed as Rab10 substrate phosphorylation at Threonine 73 residue incubated for 2 hrs by immunoblotting analysis; assay type: cell-based; in short: as §3
[11] = species: Homo sapiens; test: Selectivity ratio of IC50 for inhibition of human wild type LRRK2 expressed in HEK293 cells assessed as reduction in pS1292 phosphorylation to IC50 for inhibition of human LRRK2 G2019S mutant expressed in HEK293 cells assessed as reduction in pS1292 phosphorylation; assay type: cell-based; in short: as §2
[12] = target: T2, Leucine-rich repeat serine/threonine-protein kinase 2; test: Inhibition of N-terminal GST-fused human LRRK2 G2019S mutant using fluorescein-labeled LRRKtide as substrate preincubated for 15 mins followed by substrate addition and measured after 1 hr by TR-FRET assay; in short: as §1
[13] = species: Homo sapiens; test: Selectivity ratio of IC50 for inhibition of N-terminal GST-fused human wild type LRRK2 to IC50 for inhibition of N-terminal GST-fused human […] mutant; in short: as §1
[14] = target: T2, Leucine-rich repeat serine/threonine-protein kinase 2; test: Inhibition of human LRRK2 G2019S mutant expressed in HEK293 cells assessed as reduction in pSer935 phosphorylation incubated for 2 hrs by HTRF analysis; assay type: cell-based; in short: as §4
[15] = target: T2, Leucine-rich repeat serine/threonine-protein kinase 2; test: Inhibition human LRRK2 G2019S mutant expressed in human HEK293 assessed as Rab10 substrate phosphorylation at Threonine 73 residue incubated for 2 hrs by immunoblotting analysis; assay type: cell-based; in short: as §3

T1 sequence (Q5S007 whole entry, the tested form may be a part): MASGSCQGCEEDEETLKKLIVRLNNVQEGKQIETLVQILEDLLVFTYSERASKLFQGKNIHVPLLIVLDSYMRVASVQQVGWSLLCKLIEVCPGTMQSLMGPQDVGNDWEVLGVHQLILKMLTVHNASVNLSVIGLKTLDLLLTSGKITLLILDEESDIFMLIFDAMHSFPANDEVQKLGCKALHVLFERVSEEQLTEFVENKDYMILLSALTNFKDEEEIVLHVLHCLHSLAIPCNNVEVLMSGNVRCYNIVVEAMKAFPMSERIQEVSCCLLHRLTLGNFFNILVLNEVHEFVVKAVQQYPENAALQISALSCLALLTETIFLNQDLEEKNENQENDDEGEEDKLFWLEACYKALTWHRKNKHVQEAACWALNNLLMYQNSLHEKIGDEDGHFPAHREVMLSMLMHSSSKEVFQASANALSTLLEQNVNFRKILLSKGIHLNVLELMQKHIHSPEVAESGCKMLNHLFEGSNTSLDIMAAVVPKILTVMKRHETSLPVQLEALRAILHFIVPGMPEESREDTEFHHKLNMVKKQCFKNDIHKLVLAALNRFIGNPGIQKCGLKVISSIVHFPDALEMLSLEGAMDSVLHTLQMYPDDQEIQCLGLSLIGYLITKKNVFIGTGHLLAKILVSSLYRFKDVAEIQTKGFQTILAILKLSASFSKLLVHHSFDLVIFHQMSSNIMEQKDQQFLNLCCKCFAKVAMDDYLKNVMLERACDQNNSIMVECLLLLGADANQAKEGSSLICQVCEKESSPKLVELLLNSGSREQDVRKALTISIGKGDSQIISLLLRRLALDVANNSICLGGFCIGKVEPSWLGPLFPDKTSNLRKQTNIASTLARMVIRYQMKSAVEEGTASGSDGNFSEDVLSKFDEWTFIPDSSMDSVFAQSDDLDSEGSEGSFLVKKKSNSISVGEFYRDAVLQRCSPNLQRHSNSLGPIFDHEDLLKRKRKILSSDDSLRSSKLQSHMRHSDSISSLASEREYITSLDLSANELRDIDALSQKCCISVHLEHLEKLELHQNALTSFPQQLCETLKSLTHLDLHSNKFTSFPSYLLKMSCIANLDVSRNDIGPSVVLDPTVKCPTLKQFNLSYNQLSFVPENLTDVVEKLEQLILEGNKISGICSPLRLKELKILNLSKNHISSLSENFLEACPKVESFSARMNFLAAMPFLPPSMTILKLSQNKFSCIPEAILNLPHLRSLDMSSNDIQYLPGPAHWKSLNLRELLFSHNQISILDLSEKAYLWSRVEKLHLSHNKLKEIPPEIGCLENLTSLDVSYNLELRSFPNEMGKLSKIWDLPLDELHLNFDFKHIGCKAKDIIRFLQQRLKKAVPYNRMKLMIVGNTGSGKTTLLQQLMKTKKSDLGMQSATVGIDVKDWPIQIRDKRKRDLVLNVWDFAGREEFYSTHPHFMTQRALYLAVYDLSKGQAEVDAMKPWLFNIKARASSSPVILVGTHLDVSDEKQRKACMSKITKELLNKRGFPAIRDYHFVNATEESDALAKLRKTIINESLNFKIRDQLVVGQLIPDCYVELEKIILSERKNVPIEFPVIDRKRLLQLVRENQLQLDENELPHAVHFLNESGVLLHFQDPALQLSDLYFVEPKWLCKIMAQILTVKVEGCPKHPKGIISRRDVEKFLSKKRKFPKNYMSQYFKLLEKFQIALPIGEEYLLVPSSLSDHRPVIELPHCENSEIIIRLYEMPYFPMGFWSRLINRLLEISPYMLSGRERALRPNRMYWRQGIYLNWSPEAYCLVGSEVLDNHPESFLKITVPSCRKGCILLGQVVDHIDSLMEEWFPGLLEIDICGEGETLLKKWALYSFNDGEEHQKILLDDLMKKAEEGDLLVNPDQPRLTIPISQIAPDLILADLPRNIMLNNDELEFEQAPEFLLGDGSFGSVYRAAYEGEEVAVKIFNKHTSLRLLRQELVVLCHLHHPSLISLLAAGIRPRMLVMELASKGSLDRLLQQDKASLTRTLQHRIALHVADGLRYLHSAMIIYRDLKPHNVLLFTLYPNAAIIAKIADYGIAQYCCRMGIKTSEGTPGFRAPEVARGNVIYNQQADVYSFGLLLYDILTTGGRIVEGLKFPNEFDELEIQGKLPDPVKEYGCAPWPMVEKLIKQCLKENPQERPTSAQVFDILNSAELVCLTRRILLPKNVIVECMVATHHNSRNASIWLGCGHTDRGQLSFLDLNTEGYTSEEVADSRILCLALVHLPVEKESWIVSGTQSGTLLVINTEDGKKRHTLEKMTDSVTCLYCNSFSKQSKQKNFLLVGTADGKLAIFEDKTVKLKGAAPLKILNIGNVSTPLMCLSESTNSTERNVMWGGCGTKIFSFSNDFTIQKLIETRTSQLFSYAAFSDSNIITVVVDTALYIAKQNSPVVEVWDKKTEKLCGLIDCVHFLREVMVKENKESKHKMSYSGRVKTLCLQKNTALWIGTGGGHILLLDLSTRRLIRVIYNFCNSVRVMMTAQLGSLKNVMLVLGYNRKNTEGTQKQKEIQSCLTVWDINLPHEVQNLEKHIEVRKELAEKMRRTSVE
T2 sequence (Q5S007 whole entry G2019S): as the sequence (Q5S007 whole entry, the tested form may be a part) above, with G2019S counted along it

| Structure (SMILES) | IC50 [1] [nM] | IC50 [2] [nM] | Ratio IC50 [3] | IC50 [4] [nM] | IC50 [5] [nM] | IC50 [6] [nM] | Ratio IC50 [7] | Ratio IC50 [8] | IC50 [9] [nM] | IC50 [10] [nM] | Ratio IC50 [11] | IC50 [12] [nM] | Ratio IC50 [13] | IC50 [14] [nM] | IC50 [15] [nM] |
| --- | --- | --- | --- | --- | --- | --- | --- | --- | --- | --- | --- | --- | --- | --- | --- |
| CC1=C(C(=O)Nc2ccc3[nH]nc(-c4ccnc(N5CCOCC5)c4)c3c2)C(C)(C)n2nnnc2N1C | 0.3 | 33.7 | 132 | 1 | 1.5 | 145 | 173 | 101 | 259 | 473 | 34 | < 0.2 | > 1.5 | 1.1 | 4.7 |
| CC1=C(C(=O)Nc2ccc3[nH]nc(-c4ccccc4)c3c2)C(C)(C)n2nnnc2N1C | 6.6 | 117 | 339 | 1.7 | 2.5 | 1060 | 837 | 344 | 2090 | 3920 | 71 | < 0.2 | > 33 | 3.1 | 11.4 |
